Source: PubChem (several laboratories)
CaV13 FRET inh: Disruptors of the CACNA1D IQ motif to Ca2+-dependent inactivation inhibitor domain association, primary screening, Förster resonance energy transfer in intact living …; HEK cells, CFP/YFP FRET ICDI-IQ, plate reader, 10 min; percent FRET-ratio fall versus neutral wells; inhibition, % at 12.3 µM; 0.098% of 340,000 active; AID 743397;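 active = mean replicate inhibition of at least 30% and at least 1% of replicates passing that level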
FAS TE block: FAS thioesterase (human) inhibition. 0.67% of 360,000 active. P49327. AID 602261. inhibition, % at 15 µM. recombinant FAS-TE, OMFH fluorogenic substrate, fluorescence endpoint;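 active = compounds whose normalised, plate-corrected inhibition of enzyme fluorescence in the single-dose primary screen is 50% or more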
NRP1-CendR mod: NRP-1/CendR interaction modulation. O14786. FAM-RPARPAR peptide binding to NRP-1, fluorescence polarization. inhibition, % at 25 µM. 0.85% of 360,000 active. AID 602438;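 active = inhibition or corrected inhibition above about 18%, plus a signal ratio from 0.5 to 1.5, limit read from the data, passing the limit was not always enough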
ADAM17 inh: inhibitors of human ADAM17. recombinant ADAM17, EDANS/DABCYL FRET peptide cleavage. AID 720648. P78536. 0.83% of 370,000 active. inhibition, % at 6.95 µM;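 active = inhibition above the mean of compounds lying between control limits plus 3 SD, set per campaign, cut at about 8.5% in these data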
Arr AP2 block: human beta-arrestin and AP2 interaction inhibition; 0.31% of 340,000 active; inhibition, % at 10 µM; FITC-arrestin peptide / GST-AP2 beads, flow cytometry; AP2 beta2 appendage carries R879A mutation;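 active = inhibition above a set limit, near 3 SD of compounds lacking own fluorescence, cut at about 54% in these data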
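Material – GST-tagged AP2 beta2-adaptin appendage (R879A) on 4 µm glutathione beads · Probe or stimulus – fluorescein-tagged arrestin peptide at 50 nM final · Timing – 12 min plus 1 h, RT · Detection – bead flow cytometry, FITC channel · Read-out basis – inhibition as reduced fluorescein signal on beads, percent · Medium – PBS plus Tween 20 (0.05%) and BSA (0.1%)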
ADAM10 inh: ADAM10 inhibition, QFRET primary screen; O14672; recombinant ADAM10, EDANS/DABCYL FRET peptide cleavage, 3 h; inhibition, % at 7 µM; 0.62% of 370,000 active; AID 720582;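 active = inhibition above a per-campaign cutoff equal to the mean of compounds falling between control-based bounds plus 3 SD, cut at about 20% in these data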
Target sequence (O14672 214-748 limits assumed): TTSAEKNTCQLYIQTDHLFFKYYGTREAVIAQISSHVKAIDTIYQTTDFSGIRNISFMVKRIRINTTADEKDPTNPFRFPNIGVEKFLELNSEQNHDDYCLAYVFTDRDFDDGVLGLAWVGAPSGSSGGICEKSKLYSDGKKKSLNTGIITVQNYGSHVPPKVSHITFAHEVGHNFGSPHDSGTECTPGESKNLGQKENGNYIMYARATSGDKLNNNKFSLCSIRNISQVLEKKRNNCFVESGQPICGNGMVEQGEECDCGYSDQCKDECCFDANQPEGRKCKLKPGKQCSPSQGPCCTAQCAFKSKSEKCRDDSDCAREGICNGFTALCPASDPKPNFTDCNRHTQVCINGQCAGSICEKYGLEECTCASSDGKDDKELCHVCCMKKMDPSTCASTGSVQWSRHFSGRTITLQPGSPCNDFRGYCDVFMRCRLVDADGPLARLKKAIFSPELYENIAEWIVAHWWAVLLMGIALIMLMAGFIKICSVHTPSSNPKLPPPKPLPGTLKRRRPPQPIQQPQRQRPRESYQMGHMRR
Numbers stand for hits. This is a sample that favours compounds with a hit; in the whole collection about 2.9% have one here.

COC(=O)C[C@]1(C(=O)OC)CN(C#N)N(c2ccc(Cl)cc2)C12c1ccccc1-c1ccccc12 was read as CaV13 FRET inh inactive, FAS TE block inactive, NRP1-CendR mod inactive, ADAM17 inh inactive, Arr AP2 block inactive and ADAM10 inh 31.
`Cc1cc2c(C(C)C)c(O)c(O)c(C=O)c2c(O)c1-c1c(C)cc2c(C(C)C)c(O)c(O)c(C=O)c2c1O` gave CaV13 FRET inh inactive, FAS TE block inactive, NRP1-CendR mod inactive, ADAM17 inh 12 and ADAM10 inh 41.
CCN(CC)C(=O)c1ccc2c(c1)C1C(Cl)C(Sc3ccccc3[N+](=O)[O-])CC1C(C(=O)O)N2 (configuration not stated) was read as FAS TE block inactive, NRP1-CendR mod 46 and Arr AP2 block inactive.
Screening COC(=O)[C@H]1C[C@@]2(C)c3ccccc3N[C@H]2N1 returned ADAM17 inh inactive and ADAM10 inh inactive.
`CC(C)(C)NC(=O)CN1C(=O)[C@@H](Cc2c[nH]c3ccccc23)N=C(c2ccccc2)c2ccccc21` gave ADAM17 inh inactive and ADAM10 inh inactive.
Screening CCOC(=O)CC[C@@H]1CC[C@]2(CCCN(Cc3ccccn3)C2)O1 returned ADAM17 inh inactive and ADAM10 inh inactive.
For CCN(CC)C(=O)c1ccc(NC(=O)COc2ccc([N+](=O)[O-])cc2Cl)cc1 the results were CaV13 FRET inh inactive, FAS TE block inactive, NRP1-CendR mod 31, ADAM17 inh inactive, Arr AP2 block inactive and ADAM10 inh inactive.
Screening CCN(CC)C(=O)c1ccc(NC(=O)c2cc(S(=O)(=O)N3CCCCCC3)ccc2OC)cc1 returned CaV13 FRET inh inactive, FAS TE block inactive, NRP1-CendR mod inactive, ADAM17 inh inactive, Arr AP2 block inactive and ADAM10 inh inactive.
COC(=O)C1=C(c2ccc(F)cc2F)C[C@@H]2CC[C@H]1N2C(=O)N1CCCC1 was read as CaV13 FRET inh inactive, FAS TE block inactive, NRP1-CendR mod 28, ADAM17 inh inactive, Arr AP2 block inactive and ADAM10 inh inactive.
Screening CC(C)(C)n1cc(C(=O)c2ccccc2)cc1-c1ccccc1 returned CaV13 FRET inh inactive, FAS TE block inactive, NRP1-CendR mod 21, ADAM17 inh inactive, Arr AP2 block inactive and ADAM10 inh inactive.
`O=P(CN1CCN(c2ccccc2)CC1)(N1CCCCC1)N1CCCCC1` gave CaV13 FRET inh inactive, FAS TE block inactive, NRP1-CendR mod 34.2, ADAM17 inh inactive, Arr AP2 block inactive and ADAM10 inh inactive.
CC12CCC3c4ccc(OP(=O)(N5CC5)N5CC5)cc4CCC3C1CCC2=O (configuration not stated) was read as CaV13 FRET inh inactive, FAS TE block inactive, NRP1-CendR mod 26, ADAM17 inh inactive, Arr AP2 block inactive and ADAM10 inh inactive.
Screening CN(C)C(=O)Oc1ccc(C(=O)c2ccccc2)cc1 returned CaV13 FRET inh inactive, FAS TE block inactive, NRP1-CendR mod inactive, ADAM17 inh inactive, Arr AP2 block inactive and ADAM10 inh inactive.
For COC(=O)[C@@H]1[C@@H](C(=O)OC)C2(c3ccccc3-c3ccccc32)N(c2ccc(Cl)cc2)N1C#N the results were FAS TE block inactive, NRP1-CendR mod inactive, ADAM17 inh inactive, Arr AP2 block inactive and ADAM10 inh inactive.
`CCOC(=O)[C@]12Cc3cc(OC)ccc3[C@H]1N(Cc1ccccc1)C(=O)c1cc(OC)ccc12` gave CaV13 FRET inh inactive, FAS TE block inactive, NRP1-CendR mod inactive, ADAM17 inh inactive and ADAM10 inh inactive.
C[C@H](NC(=O)OCc1ccccc1)[P+](=O)O was read as ADAM17 inh inactive and ADAM10 inh inactive.
Screening Cc1cc(N2CCNC[C@H]2C)ccc1N1CC[C@@H](O)C1 returned ADAM17 inh inactive and ADAM10 inh inactive.
COc1cc(CCN)c(OC)cc1C was read as ADAM17 inh inactive and ADAM10 inh inactive.
For O=C(O)c1cc(S(=O)(=O)N2CC3CC(C2)c2cccc(=O)n2C3)ccc1F (configuration not stated) the results were ADAM17 inh inactive and ADAM10 inh inactive.
O=C1NC(=O)C(=Cc2ccccc2[N+](=O)[O-])C(=O)N1 was read as CaV13 FRET inh inactive, FAS TE block inactive, NRP1-CendR mod 25.4, ADAM17 inh inactive, Arr AP2 block inactive and ADAM10 inh inactive.
CCOC(=O)[C@]12Cc3cc(Cl)ccc3[C@H]1N(C)C(=O)c1ccccc12 was read as CaV13 FRET inh inactive, FAS TE block inactive, NRP1-CendR mod inactive, ADAM17 inh inactive and ADAM10 inh inactive.
